Measured values: ChEMBL document CHEMBL1143652, “Joys of molecules. 2. Endeavors in chemical biology and medicinal chemistry” (J Med Chem, 2005)
≈ marks a conversion by molar mass, not a printed value.

Assays:
Bacteria = test: Minimum inhibitory concentration against bacterial strains; type: functional
[1] = target: T1, Mycothiol S-conjugate amidase (Mycobacterium tuberculosis, UniProt P9WJN1); test: Inhibition of Mycobacterium tuberculosis detoxification enzyme mycothiol-S-conjugate amidase (MCA)
T1 sequence (P9WJN1 whole entry): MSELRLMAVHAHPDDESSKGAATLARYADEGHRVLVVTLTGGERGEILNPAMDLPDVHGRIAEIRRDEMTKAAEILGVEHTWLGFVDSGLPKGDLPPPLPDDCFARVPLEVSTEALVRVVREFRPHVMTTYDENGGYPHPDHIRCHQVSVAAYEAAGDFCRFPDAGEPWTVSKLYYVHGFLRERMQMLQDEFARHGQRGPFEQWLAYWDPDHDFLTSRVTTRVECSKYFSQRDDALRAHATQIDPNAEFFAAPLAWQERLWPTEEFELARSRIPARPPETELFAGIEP

1A9 [2] = test: Inhibitory concentration against human 1A9 ovarian carcinoma cells; type: functional, cell-based
[3] = target: Polyunsaturated fatty acid 5-lipoxygenase (Homo sapiens) (UniProt P09917); test: Inhibitory concentration against 5-lipoxygenase
Polyunsaturated fatty acid 5-lipoxygenase (Homo sapiens), sequence (P09917 whole entry): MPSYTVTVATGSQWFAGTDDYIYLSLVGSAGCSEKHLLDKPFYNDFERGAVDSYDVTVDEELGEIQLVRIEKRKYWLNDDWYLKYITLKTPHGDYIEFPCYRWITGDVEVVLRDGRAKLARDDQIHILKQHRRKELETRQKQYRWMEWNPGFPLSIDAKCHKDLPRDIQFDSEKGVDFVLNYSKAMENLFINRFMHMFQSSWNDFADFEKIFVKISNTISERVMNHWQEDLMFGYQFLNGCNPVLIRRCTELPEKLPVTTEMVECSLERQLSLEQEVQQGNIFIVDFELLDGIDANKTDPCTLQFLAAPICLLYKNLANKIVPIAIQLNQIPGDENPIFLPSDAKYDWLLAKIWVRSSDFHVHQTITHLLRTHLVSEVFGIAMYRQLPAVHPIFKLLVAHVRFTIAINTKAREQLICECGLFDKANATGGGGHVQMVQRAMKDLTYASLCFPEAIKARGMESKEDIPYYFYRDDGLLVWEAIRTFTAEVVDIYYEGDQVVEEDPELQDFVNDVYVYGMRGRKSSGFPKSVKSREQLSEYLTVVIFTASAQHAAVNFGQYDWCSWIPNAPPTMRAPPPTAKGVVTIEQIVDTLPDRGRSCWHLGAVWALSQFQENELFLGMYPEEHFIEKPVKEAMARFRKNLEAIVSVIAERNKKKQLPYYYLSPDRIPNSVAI

1A9 [4] = test: Inhibition concentration against human ovarian 1A9 tumor cells; type: functional, cell-based
[5] = target: Tubulin beta-4B chain (Homo sapiens) (UniProt P68371); test: (§1) Tubulin polymerization at a concentration of 100 uM incubated for 90 minutes; type: functional
Tubulin beta-4B chain (Homo sapiens), sequence (P68371 whole entry): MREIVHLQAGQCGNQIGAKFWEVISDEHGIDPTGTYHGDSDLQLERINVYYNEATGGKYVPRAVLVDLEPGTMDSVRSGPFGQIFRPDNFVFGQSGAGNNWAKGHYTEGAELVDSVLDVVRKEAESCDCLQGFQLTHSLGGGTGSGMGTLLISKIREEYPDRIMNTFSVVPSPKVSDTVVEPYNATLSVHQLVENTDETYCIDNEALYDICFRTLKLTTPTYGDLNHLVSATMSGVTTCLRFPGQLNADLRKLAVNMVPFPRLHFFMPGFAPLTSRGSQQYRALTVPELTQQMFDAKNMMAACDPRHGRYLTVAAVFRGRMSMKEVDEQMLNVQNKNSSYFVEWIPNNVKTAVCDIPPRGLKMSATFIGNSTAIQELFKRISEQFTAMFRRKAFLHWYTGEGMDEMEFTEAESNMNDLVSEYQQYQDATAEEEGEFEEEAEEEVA
In short: (§2)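 Tubulin polymerization was read as percent polymerization, with test drug at 100 µM and a 90 min incubation.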

[6] = target: Tubulin beta-4B chain (Homo sapiens) (UniProt P68371); test: as §1; in short: as §2
1A9 [7] = test: Cytotoxicity against 1A9 ovarian cancer cells; type: functional, cell-based; details: Homo sapiens
[8] = Antiproliferation activity against cancer cell lines by mixed-lymphocyte-reaction proliferation assay; type: functional, cell-based; details: Homo sapiens
MOLT-4 [9] = test: Inhibitory concentration against MOLT-4 human T-cells; 10e-12; type: functional, cell-based
MOLT-4 [10] = test: Inhibitory concentration against MOLT-4 human T-cells; type: functional, cell-based
[11] = In vitro cytotoxicity against leukemia P-388 tumor cells; type: functional, cell-based; details: Mus musculus, P388
[12] = target: cAMP-dependent protein kinase (PKA) (Homo sapiens, UniProt P22694+P17612+P22612); test: Inhibitory constant against the protein kinase A; type: protein assay
Protein kinase C (PKC) = test: Inhibitory activity against protein kinase C; type: protein assay
1A9 [13] = test: Cytotoxicity against 1A9 human ovarian carcinoma cells; type: functional, cell-based
Felis catus = organism: Felis catus; test: Inhibition of LTC4 and LTD4 production in cat lung at 5 mM; type: functional
Enterococcus faecium = test: Minimum inhibitory concentration against vancomycin resistant Enterococcus faecium; type: functional
Staphylococcus aureus = test: Minimum inhibitory concentration against methicillin resistant Staphylococcus aureus (MRSA); range is 3-12 ug/mL; type: functional

## Nc1ccc(SSCCNC(=O)/C(Cc2cccc(Br)c2)=N/O)cc1
Bacteria
  MIC: 0.09 ug m/L
[1]
  IC50: 185 µM

## COCn1c(Cl)c2c3c(cccc31)-c1cccc3c1OC[C@@]3(c1ccccc1)c1oc(C)nc1-c1nc(Cl)c-2o1
1A9 [2]
  IC50: 3.6 µM

## O=C(NCCSSc1ccc(F)cc1)/C(Cc1cccc(Br)c1)=N/O
Bacteria
  MIC: 0.11 ug m/L
[1]
  IC50: 90 µM

## CCCCC/C=C\C\C=C/C=C/C=C/[C@@H]1C[C@H]1CCCC(=O)O
[3]
  ID50: 44 µM

## CCOC(=O)/C1=C/[C@@H]2[C@@H](C(C)C)CC=C(C)[C@@H]2C[C@H](OC(=O)/C=C/c2cn(C)cn2)[C@]2(C)C=C[C@@]1(O)O2 [SARCODICTYIN B]
1A9 [4]
  IC50: 0.002 µM
[5]
  TP: 71%
[6]
  TP: 71%

## COC1=C(CC=C(C)C)[C@]2(OC(=O)C3=C[C@]4(OC)C[C@H]5C(C)(C)OC(CC=C(C)C)(C4=O)[C@]35O2)C(=O)C2=C1C=CC(C)(C)O2
1A9 [7]
  IC50: 5 µM

## CNC(=O)/C1=C/[C@@H]2[C@@H](C(C)C)CC=C(C)[C@@H]2C[C@H](OC(=O)/C=C/c2cn(C)cn2)[C@]2(C)C=C[C@@]1(OC)O2
1A9 [4]
  IC50: 0.045 µM
[5]
  TP: 52%
[6]
  TP: 52%

## CCCCCCCCCC[C@H]1C[C@H]1CCCC/C=C\CC[C@@H](O)C(=O)N[C@@H](CO[C@@H]1O[C@@H](CO)[C@@H](O)[C@H](O)[C@@H]1O)[C@@H](CCCCCCC[C@@H]1C[C@@H]1CCCCCCCCCC)OC=C(C)C
[8]
  IC50: 28 µM

## COC(=O)N/C(C)=C1/C(=C/CSSSC)[C@@](O)(CC=O)C#C/C=C\C#C[C@@H]1O
MOLT-4 [9]
  IC50: 1.2 pM
MOLT-4 [10]
  IC50: 1.2 pM

## CCNC1COC(OC2C(O[C@H]3C#C/C=C\C#C[C@@](C)(O)C(=C/CSC(C)=O)/C3=C(\NC(=O)OC)C(C)=O)OC(C)C(NOC3CC(O)C(SC(=O)c4c(C)c(I)c(OC5OC(C)C(O)C(OC)C5O)c(OC)c4OC)C(C)O3)C2O)CC1OC (some centres undefined)
MOLT-4 [9]
  IC50: < 1 pM
MOLT-4 [10]
  IC50: < 10 pM

## COC(=O)/C1=C/[C@@H]2[C@@H](C(C)C)CC=C(C)[C@@H]2C[C@H](OC(=O)/C=C/c2cn(C)cn2)[C@]2(C)C=C[C@@]1(O)O2 [SARCODICTYIN A]
1A9 [4]
  IC50: 0.34 µM
[5]
  TP: 67%
[6]
  TP: 67%

## CCOC(=O)c1c(OCC)cc(C)cc1[C@H]1[C@@H](C(C)C)CC[C@@]1(C)C(=O)OCC
[11]
  IC50: 54.2 µM

## O=C(N[C@@H]1CNCCC[C@H]1OC(=O)c1ccc(C(=O)c2c(O)cccc2C(=O)O)cc1)c1ccc(O)cc1
[12]
  Ki: 0.0034 µM
Protein kinase C (PKC)
  Ki: 0.08 µM

## O=C(N[C@@H]1CNCCC[C@H]1OC(=O)c1cc(O)c(C(=O)c2ccccc2C(=O)O)c(O)c1)c1ccc(O)cc1
[12]
  Ki: 0.0039 µM
Protein kinase C (PKC)
  Ki: 0.64 µM

## CC/C=C\C=C/C(=O)N/C=C\C[C@H]1C[C@H]2C[C@H](O)C[C@H](Cc3cccc(O)c3C(=O)O1)O2
1A9 [13]
  IC50: 0.0707 µM

## CCCCC/C=C\C1(/C=C\C2(/C=C\C3(/C=C\CCCC(=O)O)CC3)CC2)CC1
Felis catus
  Inhibition: 10%

## CC1OC(OC2C(Oc3c4cc5cc3Oc3ccc(cc3Cl)[C@H](O)[C@H]3NC(=O)[C@@H](NC(=O)[C@H]5NC(=O)[C@@H](CC(N)=O)NC(=O)[C@@H](NC(=O)[C@@H](N)CO)[C@@H](O)c5ccc(c(Cl)c5)O4)c4ccc(O)c(c4)-c4c(O)cc(O)cc4[C@H](C(=O)NCC(=O)O)NC3=O)OC(CO)C(O)C2O)CC(C)(NCc2cccc(OCC/C=C\COc3cccc(CNC4(C)CC(OC5C(Oc6c7cc8cc6Oc6ccc(cc6Cl)[C@@H](O)[C@@H](NC(=O)[C@H](N)CO)C(=O)N[C@@H](CC(N)=O)C(=O)N[C@H]8C(=O)N[C@H]6C(=O)N[C@H](C(=O)N[C@H](C(=O)NCC(=O)O)c8cc(O)cc(O)c8-c8cc6ccc8O)[C@H](O)c6ccc(c(Cl)c6)O7)OC(CO)C(O)C5O)OC(C)C4O)c3)c2)C1O (some centres undefined)
Enterococcus faecium
  MIC: 0.25 µg/mL (≈ 0.0779 µM)

## Cc1cc2c(c(O)c1Br)C(=O)C(=O)[C@]1(C)CC[C@H](C(C)C)[C@H]21 [HAMIGERAN B]
[11]
  IC50: 13.5 µM

## CO[C@@]12C=C3C(=O)O[C@]4(O[C@]35[C@@H](C1)C(C)(C)OC5(CC=C(C)C)C2=O)C(=O)C1=C(C=CC(C)(C)O1)C(=O)C4CC=C(C)C (some centres undefined) [1-O-METHYLLATERIFLORONE]
1A9 [7]
  IC50: 25 µM

## CC1(C)C=Cc2cccc(/C=C(/C#N)c3ccc(O)cc3)c2O1
Staphylococcus aureus
  MIC: 12 µg/mL (≈ 39.6 µM)
Staphylococcus aureus; Staphylococcus aureus, read-out: MIC
  MIC: 12 µg/mL (≈ 39.6 µM)

## CCCCCCCCCC[C@H]1CC1CCCC/C=C\CC[C@@H](O)C(=O)N[C@@H](CO[C@@H]1OC(CO)[C@@H](O)[C@H](O)[C@@H]1OCC=C(C)C)[C@H](O)CCC/C=C\CCCC[C@@H]1C[C@@H]1CCCCCCCCCC (single isomer, unassigned)
[8]
  IC50: > 50 µM
